# Sampled rows, rich in hits. Any-hit rate of the full collection: about 1.8%.
# MLLE-PAM2 inh: blocks PAM2 peptide binding to the PABP1 MLLE domain. P11940. GST-MLLE / FITC-PAM2 fluorescence polarization. inhibition, % at 20 µM. 360,000 tested, 0.36% active; in the data active = inhibition above about 35%, passing the limit was not always enough
# eIF4E-4G inh: eIF4E/eIF4G interaction inhibition in translation initiation; 220,000 tested, 0.37% active; TR-FRET eIF4E-eIF4GI(517-606) binding, 2 h; inhibition, % at 21.7 µM;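 active = inhibition above about 30%, limit read from the data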
# eIF4H inh: inhibitors of RNA binding by human eIF4H; 290,000 tested, 0.94% active; Q15056; inhibition, % at 35 µM; eIF4H fluorescence polarization binding assay; AID 2012;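 also: calls also rest on retests at 20 µM and on dose response follow-up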
# SUMO HTRF inh: SUMOylation inhibition | P63279 | HTRF SUMOylation assay, SAE1/SAE2 + UBC9, in vitro | inhibition, % at 35 µM | 290,000 tested, 0.36% active; in the data active = inhibition above about 50%, passing the limit was not always enough; inconclusive = no clear call, values can overlap the other calls
# Target sequence (P63279 whole entry, looked up): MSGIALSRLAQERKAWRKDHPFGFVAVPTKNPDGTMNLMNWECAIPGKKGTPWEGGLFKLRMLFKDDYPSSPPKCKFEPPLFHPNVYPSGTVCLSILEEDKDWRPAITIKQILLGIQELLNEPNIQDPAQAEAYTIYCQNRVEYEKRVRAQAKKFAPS
# PABP FP inh: PABP-poly(A) binding inhibition. calls only at 35 µM. P11940. 290,000 tested, 1% active. AID 2014. PABP-poly(A) RNA binding, fluorescence polarization;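 also: calls also rest on retests at 20 µM and on dose response follow-up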
# HCV core dimer: HCV core protein dimerization inhibition | 300,000 tested, 0.33% active | TR-FRET GST/Flag-core106 dimerization, 1536-well | inhibition, % at 5 µM | AID 1899;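 active = inhibition above the mean of all tested compounds plus 3 SD, set per screening campaign, cut at about 45% in these data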
#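 Material: Tagged HCV core106 pair (GST and Flag) | Amount: GST-core106 13.5 nM, Flag-core106 17 nM | Medium: KF-containing HEPES buffer, pH 7.45, DTT, CHAPS, BSA | Reagent: Eu donor and XL665 acceptor anti-tag antibodies | Schedule: 4 h at 22.5 °C | Technique: Time-resolved FRET, ex 340 nm, em 617 and 671 nm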
# A number is an active result; n = inactive; u = inconclusive; x = no result given; + = active, no number; [ ] = dose if it differs, or a comment. Unless noted, no rule for the calls is given here.
SMILES,MLLE-PAM2 inh,eIF4E-4G inh,eIF4H inh,SUMO HTRF inh,PABP FP inh,HCV core dimer
COc1ccc(NC(=O)c2noc3c2CCC3)cc1,n,n,107,n,+,n
CC(C)=CC(=O)OCC(=O)Nc1cccc([N+](=O)[O-])c1,n,n,n,n,n,n
COc1ccc(NC(=O)NS(=O)(=O)c2ccc(C)cc2)cn1,n,x,u,n,u,x
Cc1ccc(OCC(=O)NC(=S)Nc2cccc(NC(=O)c3ccc(Cl)cc3Cl)c2)cc1,n,n,n,n,n,n
COc1c(C)cc(C(=O)C2CCCN(Cc3ccc(Oc4ncccn4)cc3)C2)cc1C (stereo not drawn),n,70,n,n,n,n
Cc1nc2c([nH]1)C1(CCN(Cc3ccccc3)CC1)C(C#N)=C(N)O2,n,n,45,n,+,n
CCOc1ccc(-n2c(SC(C)C)nc3c(c2=O)SCC3)cc1,n,n,n,n,+,n
CC(=O)Nc1ccc2sc(C)nc2c1,n,64,n,n,n,n
COCCN(CC(=O)Nc1cccc(C)c1C)C(=O)c1oc2ccccc2c1C,n,x,x,x,x,x
Cc1ccc(S(=O)(=O)CC(=O)Nc2nnc(C(C)(C)C)s2)cc1,38,x,n,n,n,n
O=S(=O)(Nc1cccc(-c2cn3cccnc3n2)c1)c1ccc(-c2ccccc2)cc1,n,n,n,n,n,50
COc1ccc(S(=O)(=O)c2c(N)n(Cc3ccco3)c3nc4ccccc4nc23)cc1,n,n,u,n,u,72
O=C1CC(N2C(=O)/C(=C/C=C/c3ccccc3)SC2=S)C(=O)N1c1ccccc1 (stereo not drawn),n,n,n,n,n,50.6
O=C(Nc1cccc2ccccc12)N1CCN(c2ccccc2)CC1,n,n,n,n,n,n
COC(=O)C1=C(C)NC(=O)/C1=C\c1cc(C)n(-c2cc(C)cc(C)c2)c1C,n,n,83,n,+,n
N/C(Cc1cccc2ccccc12)=N\OC(=O)Cc1cccs1,n,n,n,n,n,n
CCCCC1=CC2=C(c3ccco3)C(=O)C(C)(OC(=O)c3ccc(OC)cc3)C(=O)C2=CN1c1ccccc1 (stereo not drawn),n,n,n,n,+,n
CC(C)c1ccc(S(=O)(=O)/N=C2/C=C(Sc3ncn[nH]3)C(=O)c3ccccc32)cc1,n,n,n,90,n,n
Clc1ccc(Cl)c(-c2nn3c(COc4ccccc4)nnc3s2)c1,n,34[fluorescence artefact?],n,n,n,n
COc1cc(/C=N/NC(=O)CNc2n[nH]c(=O)[nH]c2=O)ccc1O,n,n,n,n,n,n
CN(C)[C@@H]1C(=O)C(C(=O)NCN2CCCC2)=C(O)[C@@]2(O)C(=O)C3=C(O)c4c(O)cccc4[C@@](C)(O)C3CC12 (stereo partly drawn),x,63.8,n,76.7,n,x
COc1ccc(CC(=O)Nc2ccc(OC)nc2)cc1,n,n,n,n,n,n
CCOc1ccc(N=C/C=C/c2ccccc2)c(O)c1,n,n,u,n,+,n
Cc1cccc(OC(C)C(=O)Nc2nc(-c3ccncc3)cs2)c1 (stereo not drawn),n,x,x,x,x,x
COc1cccc(C(=O)NCc2ccc3[nH]c(C)cc3c2)c1,38,n,n,n,n,n
SMILES,MLLE-PAM2 inh,eIF4E-4G inh,eIF4H inh,SUMO HTRF inh,PABP FP inh,HCV core dimer
O=C(NC(=S)NCCCN1CCOCC1)c1ccc([N+](=O)[O-])cc1,n,n,n,n,n,n
Cc1ccc2nc(NC(=O)c3ccc(N4C(=O)CCC4=O)cc3)sc2c1,n,n,n,n,n,48
COc1cccc(C2C3=C(N=c4s/c(=C\c5ccc(OCC(=O)O)cc5)c(=O)n42)c2ccccc2CC3)c1 (stereo not drawn),x,40,n,n,n,n
CCOCCCn1c(SCC(=O)Nc2ccc(OC)cc2)nc2ccccc2c1=O,n,x,n,n,n,n
COc1ccccc1NC(=O)CSc1ccc(-c2ccc(-n3ccnc3)cc2)nn1,n,x,x,x,x,n
CCOC(=O)c1ccccc1NC(=O)Cn1cnc2c(nnn2-c2ccc(C)cc2)c1=O,n,50,n,n,n,n
COc1ccc([N+](=O)[O-])cc1NC(=O)c1cn(-c2ccc(Cl)cc2)c(=O)c2ccccc12,n,n,n,n,n,n
CC1CC1C(=O)OCC(=O)Nc1ccc2[nH]c(=O)[nH]c2c1 (stereo not drawn),n,n,u,n,+,n
Cc1ccc(/C=C2\Oc3cc(OCC(=O)NN)ccc3C2=O)o1,n,x,73,59,n,x
CCOC(=O)N1CCC2(CC1)C(C#N)=C(N)Oc1n[nH]c(C)c12,n,n,n,n,n,n
COc1ccccc1NC(=S)NC(=O)CCc1ccccc1,n,x,n,n,n,n
CC(=O)Nc1nc(-c2ccc3c(c2)CCO3)cs1,n,n,n,n,n,n
Cc1ccc(C(=O)/C=C/C(=O)O)cc1,44,n,n,n,n,n
COc1cc(/C=N\Nc2nncn2N)ccc1OC(C)=O,n,x,n,n,n,n
COc1ccc(CN(C)Cc2c(O)ccc3cc(Br)ccc23)cc1OC,n,x,n,n,n,n
C(=C\c1ccco1)/C1=NN(c2ccccc2)C(c2ccco2)C1 (stereo not drawn),n,n,70.6,n,n,n
CC(=O)Nc1ccc2cc3ccc(NC(C)=O)cc3nc2c1,n,n,77,n,+,n
CC(C)N1CCc2c(sc(NC(=O)c3ccc(S(=O)(=O)N4CCOCC4)cc3)c2C#N)C1,n,n,77.8,n,+,n
COc1cc(/C=C/C(=O)N2C(=O)c3cccc(N)c3C2=O)cc(OC)c1OC,n,n,n,n,n,n
Cc1cc(OC(C)C(=O)NCC(O)c2ccccc2)c2c(C)c(C)c(=O)oc2c1 (stereo not drawn),n,x,n,n,n,n
CCOC(=O)N1CCC2(CC1)C(C#N)=C(N)Oc1c2c(C)nn1-c1cccc(Cl)c1,n,n,71.4,n,+,n
O=C(CSc1ncn(-c2ccccc2)n1)Nc1nc2c(s1)CCCC2,n,n,74,n,+,n
COc1ccc(Cn2c(C)nc3c(c2=O)c2nc4ccccc4nc2n3Cc2ccco2)cc1,n,x,x,x,x,x
C1CCN(c2nc3nonc3nc2N2CCCCC2)CC1,n,n,n,n,n,n
CCOC(=O)c1sc2ncn(CC(=O)Nc3cc(C)on3)c(=O)c2c1C,n,x,x,x,x,x
SMILES,MLLE-PAM2 inh,eIF4E-4G inh,eIF4H inh,SUMO HTRF inh,PABP FP inh,HCV core dimer
CCN(CCC(=O)O)c1ccccc1,n,n,n,n,n,n
O=C(c1cnc(Cc2c[nH]c3ccccc23)c(I)c1)N1CCCCC1,n,x,x,x,x,x
CC1CCCN(C(=O)CNS(=O)(=O)c2cccs2)C1 (stereo not drawn),n,x,n,n,n,n
CCCCC1(C(=O)OCC)CC(CN2CCOCC2)OC1=O (stereo not drawn),n,n,+,n,+,n
COc1ccc(C(C(=O)NC2CCCC2)N(C(=O)c2snc(-c3ccc(F)cc3)c2N)c2ccc(OC)cc2)cc1 (stereo not drawn),n,n,n,n,n,48
CCCCN1C(=O)C(=O)N(CC(=O)Nc2cc(S(=O)(=O)N(C)C)ccc2C)C1=O,n,x,x,x,x,n
